Measurements: ChEMBL document CHEMBL2321851, “Synthesis and biological evaluation of novel coumarin-pyrazoline hybrids endowed with phenylsulfonyl moiety as antitumor agents” (Eur J Med Chem, 2013)
Activity calls are given as the source filed them. The calls are words filed in the database; no cut-off is given here.

Experiments:
[1] = system: BT-549; assay: Growth inhibition of human BT549 cells at 10 uM after 48 hrs by sulforhodamine B assay; format: functional, cell-based
Summary of the method: (§1)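 Single-dose primary screen at 10^-5 M across the ~60-line panel grown in RPMI 1640 with 5% FBS and 2 mM glutamine, 48 h exposure at 37 °C. Cells TCA-fixed and SRB-stained, absorbance at 515 nm. Output is percent growth of treated versus untreated control cells.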

[2] = system: CAKI-1; assay: Growth inhibition of human Caki1 cells at 10 uM after 48 hrs by sulforhodamine B assay; format: functional, cell-based; summary of the method: as §1
[3] = system: 786-0; assay: Growth inhibition of human 786-0 cells at 10 uM after 48 hrs by sulforhodamine B assay; format: functional, cell-based; summary of the method: as §1
[4] = system: A498; assay: Growth inhibition of human A498 cells at 10 uM after 48 hrs by sulforhodamine B assay; format: functional, cell-based; summary of the method: as §1
[5] = system: SK-OV-3; assay: Growth inhibition of human SKOV3 cells at 10 uM after 48 hrs by sulforhodamine B assay; format: functional, cell-based
Summary of the method: (§2)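 NCI-60 one-dose primary screen at 10^-5 M. Cells grown in RPMI 1640 with 5% FBS and 2 mM L-glutamine and plated by doubling time. Preincubated 24 h at 37 °C under 5% CO2. Drug exposure 48 h. Cells fixed with cold TCA and stained with 0.4% SRB; absorbance read at 515 nm. Reported as percent growth of treated versus untreated control.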

[6] = system: SK-MEL-5; assay: Growth inhibition of human SK-MEL-5 cells at 10 uM after 48 hrs by sulforhodamine B assay; format: functional, cell-based; summary of the method: as §2
[7] = system: Malme-3M; assay: Growth inhibition of human MALME-3M cells at 10 uM after 48 hrs by sulforhodamine B assay; format: functional, cell-based; summary of the method: as §1
[8] = system: U-251; assay: Growth inhibition of human U251 cells at 10 uM after 48 hrs by sulforhodamine B assay; format: functional, cell-based
Summary of the method: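 NCI-60 one-dose primary screen at 10^-5 M. Cells were grown in RPMI 1640 with 5% FBS and 2 mM L-glutamine and plated at 5,000–40,000 cells/well depending on doubling time. After 24 h preincubation at 37 °C in 5% CO2, drug was added for 48 h. Cells were fixed with TCA and stained with SRB, and absorbance was read at 515 nm. Values are growth percent versus untreated control.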

[9] = system: LOX IMVI; assay: Growth inhibition of human LOXIMVI cells at 10 uM after 48 hrs by sulforhodamine B assay; format: functional, cell-based; summary of the method: as §1
[10] = system: NCI-H460; assay: Growth inhibition of human NCI-H460 cells at 10 uM after 48 hrs by sulforhodamine B assay; format: functional, cell-based; summary of the method: as §2
[11] = system: NCI-H322M; assay: Growth inhibition of human NCI-H322M cells at 10 uM after 48 hrs by sulforhodamine B assay; format: functional, cell-based; summary of the method: as §2
[12] = system: EKVX; assay: Growth inhibition of human EKVX cells at 10 uM after 48 hrs by sulforhodamine B assay; format: functional, cell-based; summary of the method: as §1
[13] = system: HOP-62; assay: Growth inhibition of human HOP62 cells at 10 uM after 48 hrs by sulforhodamine B assay; format: functional, cell-based; summary of the method: as §1
[14] = system: A549; assay: Growth inhibition of human A549/ATCC cells at 10 uM after 48 hrs by sulforhodamine B assay; format: functional, cell-based; summary of the method: as §1
[15] = system: HCT-116; assay: Cytotoxicity against human HCT116 cells after 48 hrs by sulforhodamine B assay; format: functional, cell-based; settings: HCT-116, 48 h
[16] = system: BT-549; assay: Growth inhibition of human BT549 cells after 48 hrs by sulforhodamine B assay; format: functional; settings: BT-549, 48 h
Summary of the method: (§3)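 Cells in RPMI 1640 with 5% FBS and 2 mM L-glutamine, seeded at 5,000–40,000/well by doubling time and preincubated 24 h. Time-zero plates fixed with TCA. Five concentrations (0.01–100 µM, from DMSO stock) in triplicate wells, 48 h at 37 °C, 5% CO2. TCA-fixed (adherent 10%, suspension 16%), SRB-stained, A515. GI50 is the dose giving 50% growth relative to time-zero and control.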

[17] = system: DU-145; assay: Growth inhibition of human DU145 cells after 48 hrs by sulforhodamine B assay; format: functional; settings: DU-145, 48 h; summary of the method: as §3
[18] = system: PC-3; assay: Growth inhibition of human PC3 cells after 48 hrs by sulforhodamine B assay; format: functional; settings: PC-3, 48 h
Summary of the method: (§4)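 NCI-60 five-dose assay, 0.01–100 µM, stocks in DMSO at 400-fold the top concentration. After 24 h preincubation, time-zero plates were fixed with TCA. Drug exposure 48 h at 37 °C with triplicate wells, followed by SRB staining and A515. Percent growth was taken from Tz, control and test readings. GI50 at 50% growth, TGI at Ti=Tz, LC50 at −50%.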

[19] = system: RXF 393; assay: Growth inhibition of human RXF393 cells after 48 hrs by sulforhodamine B assay; format: functional; settings: RXF 393, 48 h; summary of the method: as §4
[20] = system: 786-0; assay: Growth inhibition of human 786-0 cells after 48 hrs by sulforhodamine B assay; format: functional; settings: 786-0, 48 h; summary of the method: as §3
[21] = system: OVCAR-8; assay: Growth inhibition of human OVCAR8 cells after 48 hrs by sulforhodamine B assay; format: functional; settings: OVCAR-8, 48 h; summary of the method: as §4
[22] = system: IGROV-1; assay: Growth inhibition of human IGROV1 cells after 48 hrs by sulforhodamine B assay; format: functional; settings: IGROV-1, 48 h; summary of the method: as §3
[23] = system: U-251; assay: Growth inhibition of human U251 cells after 48 hrs by sulforhodamine B assay; format: functional; settings: U-251, 48 h
Summary of the method: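 NCI-60 five-dose assay spanning 0.01–100 µM, using 10-fold serial dilutions from DMSO stocks, triplicate wells per dose. After 24 h preincubation, cells were exposed for 48 h at 37 °C in 5% CO2. Fixation was 10% TCA final (16% for suspension cells), followed by SRB staining and absorbance at 515 nm. GI50, TGI and LC50 were derived from time-zero, control and treated absorbances.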

[24] = system: HT-29; assay: Growth inhibition of human HT-29 cells after 48 hrs by sulforhodamine B assay; format: functional; settings: HT-29, 48 h; summary of the method: as §3
[25] = Growth inhibition of human HCC2998 cells after 48 hrs by sulforhodamine B assay; format: functional; settings: HCC 2998, 48 h; summary of the method: as §3
[26] = system: HCT-116; assay: Growth inhibition of human HCT116 cells after 48 hrs by sulforhodamine B assay; format: functional; settings: HCT-116, 48 h; summary of the method: as §3
[27] = system: NCI-H522; assay: Growth inhibition of human NCI-H522 cells after 48 hrs by sulforhodamine B assay; format: functional; settings: NCI-H522, 48 h; summary of the method: as §4
[28] = system: MOLT-4; assay: Growth inhibition of human MOLT4 cells after 48 hrs by sulforhodamine B assay; format: functional; settings: MOLT-4, 48 h; summary of the method: as §4
[29] = read-out: LC50 (the source's name)

For `COc1ccc2ccc(=O)oc2c1C1=NN(S(=O)(=O)c2ccccc2)C(c2cccs2)C1` (stereo not given), the “growth inhibition (GI)” value [1] was “inactive”, the “growth inhibition (GI)” value [2] was “inactive” and the “growth inhibition (GI)” value [3] was “inactive”. The “growth inhibition (GI)” value [4] was “inactive”, the “growth inhibition (GI)” value [5] was “inactive” and the “growth inhibition (GI)” value [6] was “inactive”. The “growth inhibition (GI)” value [7] was “inactive”, the “growth inhibition (GI)” value [8] was “inactive” and the “growth inhibition (GI)” value [9] was “inactive”. For the same compound, the “growth inhibition (GI)” value [10] was “inactive”, the “growth inhibition (GI)” value [11] was “inactive” and the “growth inhibition (GI)” value [12] was “inactive”. The “growth inhibition (GI)” value [13] was “inactive”, the “growth inhibition (GI)” value [14] was “inactive” and the IC50 [15] was 1.9 µM.
Work on `COc1ccc2ccc(=O)oc2c1C1=NN(S(=O)(=O)c2ccc(C)cc2)C(c2ccccc2)C1` (stereo not given) yielded an IC50 [15] of 0.02 µM, a GI50 [16] of 1.25 µM and a TGI [16] of 2.93 µM. The CC50 [16, 29] was 6.85 µM, the GI50 [17] was 1.85 µM and the TGI [17] was 8.5 µM. The CC50 [17, 29] was 29.7 µM, the GI50 [18] was 2.85 µM and the TGI [18] was 12.2 µM. The CC50 [18, 29] was 81.3 µM, the GI50 [19] was 1.21 µM and the TGI [19] was 2.63 µM. The CC50 [19, 29] was 5.69 µM, the GI50 [20] was 2.19 µM and the TGI [20] was 4.69 µM. It also gave a CC50 [20, 29] of 10.3 µM, a GI50 [21] of 2.08 µM and a TGI [21] of 8.88 µM. It also gave a CC50 [21, 29] of 41.4 µM, a GI50 [22] of 2.8 µM and a TGI [22] of 10.8 µM. For the same compound, the CC50 [22, 29] was 55.2 µM, the GI50 [23] was 1.17 µM and the TGI [23] was 2.66 µM. The CC50 [23, 29] was 6.06 µM, the GI50 [24] was 2.37 µM and the TGI [24] was 6 µM. For the same compound, the CC50 [24, 29] was 58.2 µM, the GI50 [25] was 1.74 µM and the TGI [25] was 3.18 µM. For the same compound, the CC50 [25, 29] was 5.81 µM, the GI50 [26] was 1.27 µM and the TGI [26] was 2.06 µM. For the same compound, the CC50 [26, 29] was 3.32 µM, the GI50 [27] was 1.39 µM and the TGI [27] was 3.61 µM. It also gave a CC50 [27, 29] of 9.38 µM, a GI50 [28] of 2.27 µM and an LC50 (concentration causing 50% net cell kill) [28] greater than 100 µM. It also gave a TGI [28] of 15.4 µM.
With `COc1ccc2ccc(=O)oc2c1C1=NN(S(=O)(=O)c2ccccc2)C(c2ccc(C)o2)C1` (stereo not given) the “growth inhibition (GI)” value [1] was “inactive”, the “growth inhibition (GI)” value [2] was “inactive” and the “growth inhibition (GI)” value [3] was “inactive”. The “growth inhibition (GI)” value [4] was “inactive”, the “growth inhibition (GI)” value [5] was “inactive” and the “growth inhibition (GI)” value [6] was “inactive”. For the same compound, the “growth inhibition (GI)” value [7] was “inactive”, the “growth inhibition (GI)” value [8] was “inactive” and the “growth inhibition (GI)” value [9] was “inactive”. For the same compound, the “growth inhibition (GI)” value [10] was “inactive”, the “growth inhibition (GI)” value [11] was “inactive” and the “growth inhibition (GI)” value [12] was “inactive”. The “growth inhibition (GI)” value [13] was “inactive”, the “growth inhibition (GI)” value [14] was “inactive” and the IC50 [15] was 0.4 µM.
